SIRT5 block: SIRT5 desuccinylase inhibitors, primary screen, biochemical, fluorescence imaging, single point, set 5. inhibition, % at 15 µM. 1.1% of 330,000 active. Purified SirT5, succinyl-peptide AMC, trypsin-coupled fluorescence. AID 652115, 2013. NAD-dependent protein deacylase sirtuin-5, mitochondrial (Homo sapiens), Q9NXA8; in the data active means inhibition above about 15%; inconclusive means no clear call, values can overlap the other calls
PglD DTNB: C. jejuni PglD acetyltransferase inhibitors, primary screen, biochemical, DTNB colorimetric, single point; 0.098% of 360,000 active; purified PglD enzyme, DTNB colorimetric CoA detection; UDP-N-acetylbacillosamine N-acetyltransferase PglD (Campylobacter jejuni); inhibition, % at 12.5 µM; in the data active means inhibition above about 16%, passing the limit was not always enough; inconclusive means no clear call, values can overlap the other calls
ERAP1 HTS inh: human ERAP1 aminopeptidase inhibitors, primary screen, biochemical, single point, plate reader | recombinant ERAP1, Leu-AMC fluorescence, 60 min | inhibition, % at 10.7 µM | AID 652197, 2013 | Endoplasmic reticulum aminopeptidase 1 (Homo sapiens), Q9NZ08 | 0.15% of 340,000 active;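 active means mean replicate inhibition of at least 30%, or all replicates individually reaching that 30% level; inactive means mean below 30% and not every replicate reaching it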;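 further: 0% = neutral control wells and 100% = L-leucinethiol positive control wells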
Target sequence (Q9NZ08 whole entry, looked up): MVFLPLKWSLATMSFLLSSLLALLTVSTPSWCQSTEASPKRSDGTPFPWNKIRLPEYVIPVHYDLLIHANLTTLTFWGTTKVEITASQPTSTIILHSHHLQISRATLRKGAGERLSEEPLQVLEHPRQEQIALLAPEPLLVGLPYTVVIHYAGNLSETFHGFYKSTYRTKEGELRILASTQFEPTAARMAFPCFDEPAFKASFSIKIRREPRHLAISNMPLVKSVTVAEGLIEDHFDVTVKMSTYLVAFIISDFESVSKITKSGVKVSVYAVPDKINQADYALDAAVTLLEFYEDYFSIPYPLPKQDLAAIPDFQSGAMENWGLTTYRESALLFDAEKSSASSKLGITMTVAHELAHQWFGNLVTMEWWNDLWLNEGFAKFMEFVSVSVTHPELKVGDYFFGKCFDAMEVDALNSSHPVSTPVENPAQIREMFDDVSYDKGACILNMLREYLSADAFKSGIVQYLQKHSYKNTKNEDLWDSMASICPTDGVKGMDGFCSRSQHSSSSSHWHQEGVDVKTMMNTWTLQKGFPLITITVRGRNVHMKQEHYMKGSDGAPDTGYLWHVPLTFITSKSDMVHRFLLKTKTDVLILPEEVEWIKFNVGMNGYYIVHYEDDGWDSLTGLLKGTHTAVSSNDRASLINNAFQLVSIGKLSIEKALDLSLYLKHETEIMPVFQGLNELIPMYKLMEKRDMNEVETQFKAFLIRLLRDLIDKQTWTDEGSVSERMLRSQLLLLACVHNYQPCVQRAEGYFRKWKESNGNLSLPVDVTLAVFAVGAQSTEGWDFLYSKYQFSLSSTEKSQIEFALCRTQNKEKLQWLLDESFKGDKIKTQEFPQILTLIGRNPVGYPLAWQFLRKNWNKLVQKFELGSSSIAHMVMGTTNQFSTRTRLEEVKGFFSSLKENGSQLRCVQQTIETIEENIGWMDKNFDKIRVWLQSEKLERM
E-selectin induc: E-selectin induction in HUVECs, primary screen, imaging, HUVEC, immunofluorescence imaging, single point; normalized: neutral wells 0, TNF-alpha wells 100; AID 686992, 2013; activation, % at 7.58 µM; 0.37% of 260,000 active; P16581;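 active means mean E-selectin-positive cell signal at least 10% of the positive control, reached in at least 60% of replicates, without over 20% cell loss; inconclusive means no rule given, readout overlaps actives, possibly toxicity-flagged; inactive means the rest, including those meeting only one limit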
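assay system = HUVEC, human umbilical vein endothelial cells | input = 3,000 HUVEC seeded per well | medium = EGM-2 growth medium on 0.1% gelatin-coated wells | dosing = one compound dose added by pin transfer | signal = immunofluorescence imaging | read-out basis = % PE-positive cells | control set = TNF-alpha, DMSO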
DENV2 CPE: inhibitors of DENV2 cytopathic effect, primary screen, cell-based, plate reader, single concentration; DENV2-infected cells, cytopathic effect rescue; CPE inhibition, % at 9.99 µM; 1.7% of 350,000 active; in the data active means CPE inhibition above about 20%, passing the limit was not always enough; inconclusive means no clear call, values can overlap the other calls; tested in BHK-21 cells;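 further: 0% = median of neutral control wells and 100% = median of positive control wells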
* hit, by the source's call; ? = inconclusive; · = no result given. An excerpt weighted towards active compounds, which were near 2.5% of everything screened.

SMILES	SIRT5 block	PglD DTNB	ERAP1 HTS inh	E-selectin induc	DENV2 CPE
COc1ccc(S(=O)(=O)Nc2ccc3c(c2)C(=O)N([C@H](C)CO)C[C@@H](C)[C@H](CN(C)S(=O)(=O)c2ccc(Cl)cc2)OCCCC[C@H](C)O3)cc1	20*	-3	-1	0	3
C[C@@H]1CN([C@H](C)CO)C(=O)Cc2cc(NC(=O)C3CC3)ccc2O[C@@H]1CN(C)Cc1ccncc1	-7	-2	-2	1	21*
Cc1ccc2nc(SC(C)C(=O)N3CC(C)OC(C)C3)[nH]c2c1 (stereo unspecified)	22*	·	4	6	4
COc1cccc(NC(=O)N[C@@H]2CC[C@@H](CC(=O)N3CCOCC3)O[C@@H]2CO)c1	0	-29	1	-1	64*
COc1ccc(OC)c(S(=O)(=O)N2CCC3(CC2)OCCN3S(=O)(=O)c2cccs2)c1	-1	-2	1	0	8
CCN(CC)C(=O)c1sc2c(c1C)c(=O)n(-c1ccc(OC)cc1OC)c(=O)n2CC(=O)c1ccccc1	-2	·	-2	1	11
COc1cc2sc3cc(NCCCN4CCOCC4)ccc3c(=O)c2cc1OC	·	-2	·	0	2
CCCN1C[C@H](C)[C@H](OC)CN(C)C(=O)c2ccc(NC(=O)CC(F)(F)F)cc2OC[C@@H]1C	·	·	-1	0	33*
CCCCC(=O)N(c1ccc(C(=O)O)cc1)c1nc(-c2ccc(Cl)cc2)c(CC)s1	0	·	-6	2	-2
CCC(=O)N1[C@H](CO)[C@@H](c2ccc(-c3ccccc3OC)cc2)C12CN(C(C)=O)C2	-3	·	1	0	15
O=C(NCc1ccccc1)C1CCCN(S(=O)(=O)c2ccc(-n3cnnn3)cc2)C1 (stereo unspecified)	2	5	-3	31*	?
O=C(CCn1c2c(c3ccccc31)CCCC2)NNC(=O)c1ccc(Cl)c([N+](=O)[O-])c1	27*	·	10	·	·
NC(=O)c1c(NC(=S)Nc2ccc(F)cc2)sc2c1CCCC2	2	1	11	·	·
CC(=O)Nc1ccc(NC(=O)COc2ccc(Cl)cc2Cl)cc1	-6	6	2	48*	6
COc1ccc(-c2cc(N3C(=O)Nc4ccccc4N3O)n[nH]2)cc1OC	·	·	6	·	38*
COc1ccc(C=C2SC(=S)N(CCCC(=O)Nc3ccc(C(=O)O)c(O)c3)C2=O)cc1OC	53*	2	35*	0	-7
C=CCn1c(=N)n(CC(=O)c2ccc(Cl)cc2)c2ccccc21	-5	5	2	·	7
C[C@@H]1CN([C@@H](C)CO)C(=O)Cc2cc(NS(=O)(=O)c3ccc(Cl)cc3)ccc2O[C@@H]1CN(C)S(=O)(=O)c1ccc(Cl)cc1	4	4	-2	1	47*
O=C(c1ccc(Cl)c([N+](=O)[O-])c1)N1CCCc2ccccc21	-3	5	-1	0	-3
Cc1ccc(NC(=O)c2cc3ccccc3cc2O)cc1	-3	-1	-1	·	5
C[C@@H]1COC(=O)[C@@H](CC(=O)OC(C)(C)C)C/C=C\C[C@@H](CC(=O)NCCO)C(=O)N1	4	-7	0	·	24*
COc1ccc(NC(=O)Nc2ccc3c(c2)C(=O)N([C@@H](C)CO)C[C@@H](C)[C@H](CN(C)C(=O)C2CCCCC2)OCCCC[C@@H](C)O3)cc1	1	1	2	0	22*
CCOC(=O)N1C2=NC(C(=O)OC)=C(C(=O)OC)[C@@H]3Nc4ccccc4[C@]23C[C@H]1C(=O)OC	·	2	-2	0	1
C[C@H](CO)N1C[C@H](C)[C@H](CN(C)S(=O)(=O)c2cn(C)cn2)OCCCC[C@H](C)Oc2ccc(NC(=O)Nc3ccc4c(c3)OCO4)cc2C1=O	-1	-1	-3	0	3
O=C(N/N=C/c1ccc(-c2ccc(S(=O)(=O)Nc3ncccn3)cc2)o1)c1cc2ccccc2cc1O	·	-8	·	·	·
SMILES	SIRT5 block	PglD DTNB	ERAP1 HTS inh	E-selectin induc	DENV2 CPE
C=C(C(=O)O)C(CCCCCC)C(=O)O (stereo unspecified)	-1	11	1	·	90*
CO[C@H]1CN(C)C(=O)c2cc(NC(=O)CC(F)(F)F)ccc2OC[C@@H](C)NC[C@H]1C	-6	·	3	0	26*
Cc1cccc(C(=O)O)c1O	·	-2	4	·	67*
OC[C@@H]1CN(Cc2ccccc2)C[C@H](n2cnc3c(N4CCOCC4)ncnc32)O1	1	6	-5	0	-7
Cc1ccc(C(=O)CCC(=O)Nc2ncccc2C)cc1	0	0	-3	-1	3
C[C@H]1CN([C@@H](C)CO)S(=O)(=O)c2ccc(-c3cccc(F)c3)cc2O[C@@H]1CN(C)S(=O)(=O)c1ccc(F)cc1	18*	-1	1	0	4
N/C(CS(=O)(=O)c1ccccc1)=N\OC(=O)c1ccc(F)cc1	7	-3	-2	1	13
Cc1cccc(OCC(=O)N/N=C/c2cn[nH]c2-c2ccc(Cl)c(Cl)c2)c1	-3	-7	2	·	·
Cc1noc(C)c1NC(=O)N(C)C[C@H]1Oc2ccc(NC(=O)NC(C)C)cc2C(=O)N([C@@H](C)CO)C[C@@H]1C	-1	2	-2	0	-5
CCOC(=O)C1=CN2CCC[C@H]2CC1=O	·	0	·	0	63*
O=C(COc1ccccc1)NCC(=O)N/N=C/c1ccc(Br)cc1	0	0	0	0	70*
O=C(C1COc2ccccc2O1)N1CCN(c2ccccc2O)CC1 (stereo unspecified)	17*	-2	4	-2	-3
O=C(CSc1ncc(C(F)(F)F)cc1Cl)NCC1CCCO1 (stereo unspecified)	1	1	-1	3	-2
Cc1cccc(S(=O)(=O)N2CC[C@@H]3[C@@H](CO)N(C)c4ccc(-c5ccccc5F)cc4[C@@H]32)c1	7	-8	0	-1	35*
COc1ccc(C#Cc2ccc([C@@H]3[C@@H](CO)N4CCCCN(S(=O)(=O)c5ccccc5)C[C@@H]34)cc2)cc1	2	7	2	·	32*
CCOC(=O)C(CCc1ccccn1)c1ccccc1 (stereo unspecified)	·	-7	2	0	6
COCCNC(=O)[C@@]1(C)C=C[C@@H](Cc2ccccc2)N1C(=O)c1ccccc1	0	8	2	0	-15

Compound activity deposited in PubChem BioAssay by Broad Institute.
